# Measurements from ChEMBL document CHEMBL1129426, “5-Lipoxygenase inhibitors: synthesis and structure-activity relationships of a series of 1-aryl-2H,4H-tetrahydro-1,2,4-triazin-3-ones” (J Med Chem, 1996).
# Several values for one entry are separate records, joined by “and”; a condition that tells them apart may be missing. Identical values can stand only once.
# Tests used:
# Cyclooxygenase [1] = target: T1, Cyclooxygenase (Rattus norvegicus, UniProt P35355+Q63921); test: In vitro cyclooxygenase inhibitory activity against calcium ionophore (A23187) induced thromboxane formation in rat polymorphonuclear leukocytes; type: functional, cell-based
# T1 sequence (P35355 whole entry): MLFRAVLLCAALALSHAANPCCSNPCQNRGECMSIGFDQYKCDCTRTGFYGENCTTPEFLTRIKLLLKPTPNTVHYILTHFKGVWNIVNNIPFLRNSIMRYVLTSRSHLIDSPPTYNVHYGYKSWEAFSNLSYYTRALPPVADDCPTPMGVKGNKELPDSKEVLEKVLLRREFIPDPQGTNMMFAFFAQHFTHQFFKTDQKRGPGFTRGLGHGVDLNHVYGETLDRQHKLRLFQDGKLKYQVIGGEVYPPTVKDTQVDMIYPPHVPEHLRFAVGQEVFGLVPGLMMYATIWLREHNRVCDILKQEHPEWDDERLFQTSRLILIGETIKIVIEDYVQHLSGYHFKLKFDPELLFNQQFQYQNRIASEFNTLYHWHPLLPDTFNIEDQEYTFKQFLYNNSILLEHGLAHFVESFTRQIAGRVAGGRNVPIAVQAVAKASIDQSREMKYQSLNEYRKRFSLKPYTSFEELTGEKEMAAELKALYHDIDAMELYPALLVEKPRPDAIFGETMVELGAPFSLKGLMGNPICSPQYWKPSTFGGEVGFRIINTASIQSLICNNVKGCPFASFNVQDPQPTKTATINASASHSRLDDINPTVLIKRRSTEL
# T1 sequence (Q63921 whole entry): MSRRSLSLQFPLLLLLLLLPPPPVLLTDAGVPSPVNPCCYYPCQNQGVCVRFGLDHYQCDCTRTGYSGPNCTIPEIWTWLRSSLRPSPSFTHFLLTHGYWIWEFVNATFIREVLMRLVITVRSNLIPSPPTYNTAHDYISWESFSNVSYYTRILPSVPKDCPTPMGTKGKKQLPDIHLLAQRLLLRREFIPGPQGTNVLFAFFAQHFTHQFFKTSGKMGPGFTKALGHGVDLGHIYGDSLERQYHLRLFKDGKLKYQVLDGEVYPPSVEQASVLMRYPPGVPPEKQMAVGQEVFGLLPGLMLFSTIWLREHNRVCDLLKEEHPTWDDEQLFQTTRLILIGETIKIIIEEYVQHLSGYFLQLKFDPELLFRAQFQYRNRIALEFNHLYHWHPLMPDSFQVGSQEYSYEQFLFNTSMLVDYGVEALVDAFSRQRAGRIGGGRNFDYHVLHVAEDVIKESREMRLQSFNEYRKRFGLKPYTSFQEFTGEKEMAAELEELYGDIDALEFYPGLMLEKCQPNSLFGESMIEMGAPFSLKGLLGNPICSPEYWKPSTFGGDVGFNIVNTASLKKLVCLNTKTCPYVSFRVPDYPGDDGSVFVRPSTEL
# Method in brief: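 Rat polymorphonuclear leukocytes, intact cells, stimulated with calcium ionophore A23187. Thromboxane quantified by enzyme immunoassay. Duplicate assays.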
# Cyclooxygenase [2] = target: T2, Cyclooxygenase (Homo sapiens, UniProt P35354+P23219); test: In vitro cyclooxygenase inhibitory activity against calcium ionophore (A23187) induced thromboxane formation in human whole blood; type: functional, tissue-based
# Method in brief: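 Human whole blood stimulated with calcium ionophore A23187. Thromboxane measured by enzyme immunoassay. Assays in duplicate.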
# [3] = target: Prostaglandin G/H synthase 1 (Ovis aries) (UniProt P05979); test: Compound was tested in vitro for inhibition of Prostaglandin G/H synthase sheep seminal vesicle
# [4] = T1/2 in dog (PO dose); type: ADME, organism-based; conditions: in vivo
# Method in brief: (§1)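 Dogs (n=2) given 113 or 112 µmol/kg orally. Blood sampled at various times; plasma deproteinized with methanol and quantified by reversed-phase C18 HPLC with UV detection at 260 nm, external calibration. Values are means of two animals.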
# [5] = target: T3, Polyunsaturated fatty acid 5-lipoxygenase (Homo sapiens, UniProt P09917); test: In vitro 5-lipoxygenase inhibitory activity against calcium ionophore (A23187) induced LTB4 formation in human whole blood; type: functional, tissue-based
# T3 sequence (P09917 whole entry): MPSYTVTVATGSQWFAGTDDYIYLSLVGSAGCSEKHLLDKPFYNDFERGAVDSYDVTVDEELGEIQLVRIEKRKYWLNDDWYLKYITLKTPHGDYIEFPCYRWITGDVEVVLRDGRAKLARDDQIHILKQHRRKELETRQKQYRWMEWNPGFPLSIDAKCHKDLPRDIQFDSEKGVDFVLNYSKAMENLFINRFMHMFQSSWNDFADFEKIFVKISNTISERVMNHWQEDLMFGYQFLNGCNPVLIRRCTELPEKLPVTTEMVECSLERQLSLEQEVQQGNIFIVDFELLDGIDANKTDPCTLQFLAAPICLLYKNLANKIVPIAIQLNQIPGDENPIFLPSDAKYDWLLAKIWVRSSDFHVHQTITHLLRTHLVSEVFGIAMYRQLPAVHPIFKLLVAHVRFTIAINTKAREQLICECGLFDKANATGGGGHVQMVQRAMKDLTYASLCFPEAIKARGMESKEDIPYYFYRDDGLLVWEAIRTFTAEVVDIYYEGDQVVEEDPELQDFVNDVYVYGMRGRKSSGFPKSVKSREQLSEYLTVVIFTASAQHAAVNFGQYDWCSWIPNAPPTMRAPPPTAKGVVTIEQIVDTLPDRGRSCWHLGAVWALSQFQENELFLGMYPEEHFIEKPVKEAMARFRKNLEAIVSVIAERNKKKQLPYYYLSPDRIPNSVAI
# [6] = Cmax in rat (PO dose); type: ADME, organism-based; parameters: route oral; conditions: in vivo
# Method in brief: (§2)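 Rats dosed by oral gavage at 200 µmol/kg. Tail-vein blood drawn at about 1 h intervals; plasma analysed by HPLC. Mean of data from two animals.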
# [7] = Cmax in cynomolgus monkey (PO dose); type: ADME, organism-based, Macaca fascicularis; parameters: route oral; conditions: in vivo
# Method in brief: (§3)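 Cynomolgus monkeys (n=2) dosed orally, 113 or 112 µmol/kg, as suspension in 0.2% HPMC. Plasma from serial blood samples deproteinized with 2 volumes methanol, run on C18 reversed-phase HPLC (55% acetonitrile, 10 mM acetohydroxamic acid, 8 mM triethylamine acetate, pH 6.5), UV 260 nm against external calibration curve. Mean of two animals.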
# [8] = Plasma Tmax in rat (PO dose); type: ADME, organism-based; method in brief: as §2
# [9] = Tmax in dog (PO dose); type: ADME, organism-based, Canis lupus familiaris; conditions: in vivo; method in brief: as §1
# [10] = Tmax in cynomolgus monkey (PO dose); type: ADME, organism-based, Macaca fascicularis; conditions: in vivo; method in brief: as §3
# [11] = target: T4, Polyunsaturated fatty acid 5-lipoxygenase (Rattus norvegicus, UniProt P12527); test: In vitro 5-lipoxygenase inhibitory activity against calcium ionophore (A23187) induced LTB4 formation in rat polymorphonuclear leukocytes; type: functional, cell-based
# T4 sequence (P12527 whole entry): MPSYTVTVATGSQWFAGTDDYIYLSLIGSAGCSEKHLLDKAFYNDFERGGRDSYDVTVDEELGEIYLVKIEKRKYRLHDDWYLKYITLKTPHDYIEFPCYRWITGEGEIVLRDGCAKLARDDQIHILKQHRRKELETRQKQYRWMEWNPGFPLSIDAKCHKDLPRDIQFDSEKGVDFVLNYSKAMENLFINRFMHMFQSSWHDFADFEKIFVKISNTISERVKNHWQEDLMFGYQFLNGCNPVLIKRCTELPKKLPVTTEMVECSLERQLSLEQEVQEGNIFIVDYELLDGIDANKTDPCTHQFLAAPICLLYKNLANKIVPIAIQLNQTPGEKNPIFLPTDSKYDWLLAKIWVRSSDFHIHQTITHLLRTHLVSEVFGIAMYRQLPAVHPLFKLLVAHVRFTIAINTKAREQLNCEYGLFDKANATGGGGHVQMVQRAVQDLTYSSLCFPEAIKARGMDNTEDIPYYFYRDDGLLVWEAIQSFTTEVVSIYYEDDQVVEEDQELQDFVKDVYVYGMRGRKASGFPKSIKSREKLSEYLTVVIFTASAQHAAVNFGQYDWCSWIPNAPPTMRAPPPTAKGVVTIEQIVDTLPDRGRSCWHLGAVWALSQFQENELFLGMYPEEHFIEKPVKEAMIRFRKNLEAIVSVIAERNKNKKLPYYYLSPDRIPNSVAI
# [12] = target: T3, Polyunsaturated fatty acid 5-lipoxygenase; test: In vitro 5-lipoxygenase inhibitory activity against calcium ionophore (A23187) induced LTB4 formation in human whole blood.
# [13] = target: Cyclooxygenase (Rattus norvegicus) (UniProt P35355+Q63921); test: In vitro cyclooxygenase inhibitory activity at 100 uM against calcium ionophore (A23187) induced thromboxane formation in rat polymorphonuclear leukocytes; type: functional, cell-based
# Method in brief: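 Rat polymorphonuclear leukocytes stimulated with calcium ionophore A23187; thromboxane determined by enzyme immunoassay. Duplicate assays; percent inhibition reported at highest concentration tested.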
# Rattus norvegicus = test: In vivo inhibition of rat anaphylaxis leukotriene formation from peritoneal fluids, 1 hr after an oral dose of 200 uM/Kg; type: functional
# Method in brief: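 Rats given 200 µmol/kg orally 1 h before antibody-antigen challenge inducing peritoneal leukotriene biosynthesis; LTE4 in peritoneal fluid measured. Mean of eight rats; percent inhibition versus control group mean; significance by one-way ANOVA with Tukey's multiple comparison.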
# [14] = target: Prostaglandin G/H synthase 1 (Ovis aries) (UniProt P05979); test: Compound at 100 uM was tested in vitro for inhibition of Prostaglandin G/H synthase sheep seminal vesicle
# [15] = T1/2 in cynomolgus monkey (PO dose); type: ADME, organism-based, Macaca fascicularis; conditions: in vivo; method in brief: as §3
# Cmax in dog (PO dose) = conditions: in vivo
# [16] = Tmax in rat (PO dose); type: ADME, organism-based; conditions: in vivo; method in brief: as §2
# Cyclooxygenase [17] = target: T2, Cyclooxygenase; test: In vitro cyclooxygenase inhibitory activity at 100 uM against calcium ionophore (A23187) induced thromboxane formation in human whole blood; type: functional, tissue-based
# Method in brief: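 Human whole blood challenged with calcium ionophore A23187; thromboxane measured by enzyme immunoassay as COX readout. Duplicate assays; percent inhibition at highest tested concentration.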
# Chain of Prostaglandin G/H synthase 1 (Ovis aries) (P05979 whole entry, looked up): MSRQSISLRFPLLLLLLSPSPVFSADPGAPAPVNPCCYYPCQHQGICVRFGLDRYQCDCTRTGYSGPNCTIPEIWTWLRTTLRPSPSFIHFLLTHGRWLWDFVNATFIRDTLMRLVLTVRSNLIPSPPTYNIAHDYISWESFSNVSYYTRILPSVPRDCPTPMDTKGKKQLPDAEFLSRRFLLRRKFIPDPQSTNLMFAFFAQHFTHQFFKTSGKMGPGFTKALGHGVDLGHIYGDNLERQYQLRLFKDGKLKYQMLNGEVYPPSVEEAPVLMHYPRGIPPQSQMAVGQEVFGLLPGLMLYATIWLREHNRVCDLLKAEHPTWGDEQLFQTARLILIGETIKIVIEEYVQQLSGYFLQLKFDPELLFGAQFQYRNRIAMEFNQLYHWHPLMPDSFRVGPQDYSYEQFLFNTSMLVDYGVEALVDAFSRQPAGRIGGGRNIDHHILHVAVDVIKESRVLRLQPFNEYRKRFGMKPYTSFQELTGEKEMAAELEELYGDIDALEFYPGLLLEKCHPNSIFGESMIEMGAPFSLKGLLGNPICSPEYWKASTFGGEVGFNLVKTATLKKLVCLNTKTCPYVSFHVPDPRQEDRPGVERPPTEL
IC50 (Cyclooxygenase [1]) [µM],IC50 (Cyclooxygenase [2]) [µM],IC50 [3] [µM],half-life [4] [h],IC50 [5] [µM],Cmax [6] [µM],Cmax [7] [µM],Tmax [8] [h],Tmax [9] [h],Tmax [10] [h],IC50 [11] [µM],IC50 [12],inhibition [13] [%],inhibition [14] [%],half-life [15] [h],Cmax (Cmax in dog (PO dose)) [µM],Tmax [16] [h],inhibition (Cyclooxygenase [17]) [%],Structure (SMILES),ED50 (Rattus norvegicus) [mg/kg]
13,12,94,,,,,,,,,,,,,,,,O=C1CCN(c2ccccc2)N1 [PHENIDONE],
,,,0.8,5.8,130,74,1,0.3,2,4.6,5.8 µM and 9.2 µM,28,4,1,132,1,0,O=C1NCCN(c2ccccc2)N1,7
